For orientation: Ki means the equilibrium dissociation constant of an inhibitor or competing ligand from its target. Read a low Ki as higher affinity.

The values below come from ChEMBL document CHEMBL4706586, “Structure-activity relationships for a series of (Bis(4-fluorophenyl)methyl)sulfinylethyl-aminopiperidines and -piperidine amines at the dopamine transporter: Bioisosteric replacement of the piperazine improves metabolic stability” (Eur J Med Chem, 2020).

One data set concerns the target T1, D(4) dopamine receptor (Homo sapiens, UniProt P21917).
T1 sequence (P21917 whole entry): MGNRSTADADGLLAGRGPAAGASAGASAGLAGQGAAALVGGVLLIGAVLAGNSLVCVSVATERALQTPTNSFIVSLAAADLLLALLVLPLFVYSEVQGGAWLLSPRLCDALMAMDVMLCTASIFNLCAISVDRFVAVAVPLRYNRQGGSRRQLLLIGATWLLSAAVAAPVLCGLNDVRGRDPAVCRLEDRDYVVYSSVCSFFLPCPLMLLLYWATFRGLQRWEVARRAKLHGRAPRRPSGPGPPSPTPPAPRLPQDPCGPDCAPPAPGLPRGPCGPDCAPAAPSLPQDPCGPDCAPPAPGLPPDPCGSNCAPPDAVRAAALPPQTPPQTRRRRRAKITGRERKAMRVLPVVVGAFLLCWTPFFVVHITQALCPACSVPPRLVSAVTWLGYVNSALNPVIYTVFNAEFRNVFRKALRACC
In words: Displacement of [3H]-N-methylspiperone from human D4.4 receptor expressed in HEK293 cell membranes measured after 60 mins by microbeta scintillation counting method. Also noted: species or system Membrane. In outline: (§1)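 Membranes from HEK293 cells stably expressing human D2LR, D3R or D4.4R; 20 μg/well protein (D2LR, D3R) or 30 μg/well (D4.4R); [3H]-N-methylspiperone 0.4 nM final; half-log dilutions in 30% DMSO, triplicate; 60 min RT; nonspecific 10 μM (+)-butaclamol.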
(In general: Loss of bound radioactivity is the signal in a displacement assay; it reports binding, not function.)

The target in a further data set is D(2) dopamine receptor (Homo sapiens, UniProt P14416). In words: Displacement of [3H]-N-methylspiperone from human D2L receptor expressed in HEK293 cell membranes measured after 60 mins by microbeta scintillation counting method. Also noted: species or system Membrane. The gist of the method: as §1
D(2) dopamine receptor, sequence (P14416 whole entry): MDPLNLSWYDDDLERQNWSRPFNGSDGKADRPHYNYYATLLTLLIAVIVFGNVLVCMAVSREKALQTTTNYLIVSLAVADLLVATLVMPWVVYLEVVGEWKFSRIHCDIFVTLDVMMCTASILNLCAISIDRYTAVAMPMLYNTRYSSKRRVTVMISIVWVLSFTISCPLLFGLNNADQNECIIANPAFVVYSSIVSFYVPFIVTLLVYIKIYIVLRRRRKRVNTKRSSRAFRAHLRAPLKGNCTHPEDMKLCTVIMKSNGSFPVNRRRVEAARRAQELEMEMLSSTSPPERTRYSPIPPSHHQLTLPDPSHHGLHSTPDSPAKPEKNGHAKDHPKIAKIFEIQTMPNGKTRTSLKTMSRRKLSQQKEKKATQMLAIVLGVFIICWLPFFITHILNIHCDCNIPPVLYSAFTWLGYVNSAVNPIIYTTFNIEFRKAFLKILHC
For another data set, the target named is D(3) dopamine receptor (Homo sapiens, UniProt P35462). The data set is described as follows: Displacement of [3H]-N-methylspiperone from human D3 receptor expressed in HEK293 cell membranes measured after 60 mins by microbeta scintillation counting method. Also noted: species or system Membrane. In outline:
as §1

A short description of data set [1]: Selectivity ratio of Ki for sigma 1 receptor in guinea pig brain cortex membranes to Ki for DAT in Sprague-Dawley rat striatum membranes. Format: cell membranes.
Data set [2] in a line: Metabolic stability in rat liver microsomes assessed as compound remaining at 10 uM incubated for 60 mins in presence of NADPH regenerating system by LC-MS/MS analysis. Format: ADME, Microsome. The note with it: 1 h.
Data set [3] addresses Sigma non-opioid intracellular receptor 1 (Cavia porcellus, UniProt Q60492). In words: Displacement of [3H](+)-pentazocine from sigma 1 receptor in guinea pig brain cortex membranes after 120 mins by scintillation counting analysis. Format: cell membranes, Membrane. The gist of the method: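 Male guinea pig cortex membranes in 10 mM Tris-HCl/0.32 M sucrose pH 7.4, 5.0 mg/well original wet weight; [3H](+)-pentazocine 3 nM final; inhibitor serial dilutions in 30% DMSO vehicle, triplicate; 120 min at RT; nonspecific with 10 μM PRE084 or (+)-pentazocine.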

The species entered for a further data set is Rattus norvegicus. In words: Selectivity ratio of Ki for SERT in Sprague-Dawley rat midbrain membranes to Ki for DAT in Sprague-Dawley rat striatum membranes.
Data set [4] is described as follows: Metabolic stability in rat liver microsomes assessed as compound remaining at 10 uM in presence of NADPH regenerating system by LC-MS/MS analysis. Format: ADME, Microsome.
The target of data set [5] is Sodium-dependent serotonin transporter (Rattus norvegicus, UniProt P31652). In words: Displacement of [3H]citalopram from SERT in Sprague-Dawley rat midbrain membranes incubated for 60 mins by microbeta scintillation counting method. Format: cell membranes, Membrane.
Sodium-dependent serotonin transporter, sequence (P31652 whole entry): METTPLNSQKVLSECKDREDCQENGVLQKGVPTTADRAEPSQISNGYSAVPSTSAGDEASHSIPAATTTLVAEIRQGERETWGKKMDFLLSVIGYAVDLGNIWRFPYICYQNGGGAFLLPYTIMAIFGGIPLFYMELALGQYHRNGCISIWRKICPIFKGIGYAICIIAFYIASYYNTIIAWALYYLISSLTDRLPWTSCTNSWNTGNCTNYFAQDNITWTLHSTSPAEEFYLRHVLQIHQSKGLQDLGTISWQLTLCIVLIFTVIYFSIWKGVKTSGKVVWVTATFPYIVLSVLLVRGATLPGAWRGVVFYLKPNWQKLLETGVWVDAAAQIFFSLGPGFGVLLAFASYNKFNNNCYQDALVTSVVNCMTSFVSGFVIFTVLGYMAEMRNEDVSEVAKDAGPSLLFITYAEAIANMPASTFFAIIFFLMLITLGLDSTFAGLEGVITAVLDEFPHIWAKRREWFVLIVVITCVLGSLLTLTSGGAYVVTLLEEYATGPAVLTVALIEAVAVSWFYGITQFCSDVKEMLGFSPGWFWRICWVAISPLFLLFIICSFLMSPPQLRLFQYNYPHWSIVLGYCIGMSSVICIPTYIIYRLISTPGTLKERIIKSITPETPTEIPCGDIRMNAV
The nature of data set [6]: Metabolic stability in mouse liver microsomes assessed as compound remaining at 10 uM incubated for 60 mins in presence of NADPH regenerating system by LC-MS/MS analysis. Format: ADME, Microsome. The note with it: 1 h.
Data set [7] addresses Sodium-dependent dopamine transporter (Rattus norvegicus, UniProt P23977). In words: Displacement of [3H]WIN35428 from DAT in Sprague-Dawley rat striatal membranes incubated for 120 mins by microbeta scintillation counting method. Format: cell membranes, Striatum, Membrane.
The nature of data set [8]: Toxicity in Swiss Webster mouse assessed as stimulation of ambulatory activity by measuring total distance travelled at 1 to 30 mg/kg, ip measured every 5 mins for 2 hrs. The note with it: in vivo, dose 1-30 mg/kg. Format: organism-based.
Data set [9] is described as follows: Displacement of [3H]-Nisoxetine from NET in Sprague-Dawley rat frontal cortex membrane after 180 mins by microbeta scintillation counting method. Format: cell membranes.
A short description of data set [10]: Toxicity in Swiss Webster mouse assessed as stimulation of ambulatory activity by measuring total distance travelled at 30 mg/kg, ip measured every 5 mins for 2 hrs. Format: organism-based. The note with it: in vivo.

Sodium-dependent dopamine transporter, sequence (P23977 whole entry): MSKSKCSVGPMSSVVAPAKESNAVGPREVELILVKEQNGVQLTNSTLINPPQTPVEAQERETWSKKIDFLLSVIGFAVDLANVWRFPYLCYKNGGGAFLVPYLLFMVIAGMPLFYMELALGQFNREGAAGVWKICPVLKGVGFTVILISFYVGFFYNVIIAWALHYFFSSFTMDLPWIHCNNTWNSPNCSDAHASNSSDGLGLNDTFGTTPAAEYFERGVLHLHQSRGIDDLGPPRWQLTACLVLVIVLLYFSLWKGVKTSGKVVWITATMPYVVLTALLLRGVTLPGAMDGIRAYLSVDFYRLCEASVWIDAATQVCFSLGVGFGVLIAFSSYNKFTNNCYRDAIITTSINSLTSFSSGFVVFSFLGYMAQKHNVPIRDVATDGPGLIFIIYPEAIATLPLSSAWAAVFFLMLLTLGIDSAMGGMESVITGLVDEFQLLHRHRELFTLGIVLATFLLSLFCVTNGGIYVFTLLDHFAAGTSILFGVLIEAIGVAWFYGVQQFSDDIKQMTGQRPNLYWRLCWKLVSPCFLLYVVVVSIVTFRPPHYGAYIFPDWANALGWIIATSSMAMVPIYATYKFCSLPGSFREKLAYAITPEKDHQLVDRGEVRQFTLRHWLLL
Sigma non-opioid intracellular receptor 1, sequence (Q60492 whole entry): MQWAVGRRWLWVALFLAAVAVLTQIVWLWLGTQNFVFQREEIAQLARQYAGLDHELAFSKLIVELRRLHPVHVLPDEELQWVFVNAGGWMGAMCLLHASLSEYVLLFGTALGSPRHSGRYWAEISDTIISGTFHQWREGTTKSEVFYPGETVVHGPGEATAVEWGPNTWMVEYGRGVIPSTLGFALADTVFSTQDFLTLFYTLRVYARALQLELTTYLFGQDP
D(3) dopamine receptor, sequence (P35462 whole entry): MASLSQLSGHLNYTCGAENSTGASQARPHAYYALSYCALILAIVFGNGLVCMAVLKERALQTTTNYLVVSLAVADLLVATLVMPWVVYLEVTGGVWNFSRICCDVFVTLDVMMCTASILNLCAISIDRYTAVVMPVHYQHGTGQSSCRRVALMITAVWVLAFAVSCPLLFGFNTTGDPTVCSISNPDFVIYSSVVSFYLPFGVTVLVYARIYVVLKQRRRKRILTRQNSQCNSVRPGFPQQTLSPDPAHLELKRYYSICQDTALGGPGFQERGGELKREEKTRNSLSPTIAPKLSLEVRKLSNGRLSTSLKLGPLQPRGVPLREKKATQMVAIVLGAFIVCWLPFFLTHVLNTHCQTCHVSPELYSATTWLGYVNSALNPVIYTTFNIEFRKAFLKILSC

With `NC(=O)C[S+]([O-])C(c1ccccc1)c1ccccc1` (racemic) [MODAFINIL], the Ki at D(4) dopamine receptor is above 100000 nM; on D(2) dopamine receptor, above 100000 nM; at D(3) dopamine receptor, 39000 nM.

`[O-][S+](CCNC1CCN(CC(O)Cc2ccccc2)CC1)C(c1ccc(F)cc1)c1ccc(F)cc1` (stereo not drawn): the Ratio Ki in [1] was 3.82; in the data set filed under Rattus norvegicus, 6.53. Besides, the Stabilty in data set [2] worked out at 22%; in [4], 100%. The Ki on D(2) dopamine receptor stood at 6610 nM; at D(3) dopamine receptor, 5500 nM; in [3], 351 nM.

With `O=C(c1ccc(F)cc1F)N1CCC(NCCSC(c2ccc(F)cc2)c2ccc(F)cc2)CC1`, the Ki in [5] amounted to 296 nM; on D(2) dopamine receptor, 7440 nM; at D(3) dopamine receptor, 3260 nM; in [3], 20.6 nM; in data set [7] it was 30 nM; in data set [9] it was 1620 nM. Also, the values for the Stabilty in [2], in [6] and in [4] were 85%, 33% and 100%, respectively. In addition, the Activity in [8] is below 3000 cm.

Take `CC(C)(C)C(=O)N1CCC(NCCSC(c2ccc(F)cc2)c2ccc(F)cc2)CC1`: the Ki on D(4) dopamine receptor amounted to 11900 nM; at D(2) dopamine receptor, 6070 nM; on D(3) dopamine receptor, 3420 nM; in [3] it was 163 nM.

Take `OC(CNC1CCN(CCSC(c2ccc(F)cc2)c2ccc(F)cc2)CC1)Cc1ccccc1` (stereo not drawn): the Ratio Ki was determined as 1.84 in [1] and 1.4 in the data set filed under Rattus norvegicus. Further, the Ki at D(4) dopamine receptor amounted to 2670 nM; at D(2) dopamine receptor, 2270 nM; on D(3) dopamine receptor it was 701 nM; in [3], 88 nM. In addition, the Stabilty came to 69% in [2] and 100% in data set [4].

For the compound `O=C(c1ccccc1)N1CCC(NCCSC(c2ccc(F)cc2)c2ccc(F)cc2)CC1`, the Ratio Ki was 0.45 in data set [1] and 62.8 in the data set listed under Rattus norvegicus. Moreover, the inhibitory constant (Ki) stood at 4110 nM at D(4) dopamine receptor; 283 nM in [5]; 2900 nM on D(2) dopamine receptor; 2510 nM at D(3) dopamine receptor; 2.03 nM in [3]; 4.51 nM in data set [7]. For the same compound, in data set [9], the Ki came out at 920 nM. For the same compound, the Stabilty was determined as 7% in data set [2] and 100% in data set [4].

In the case of `O=C(c1ccc(F)cc1)N1CCC(NCCSC(c2ccc(F)cc2)c2ccc(F)cc2)CC1`, the Ratio Ki in data set [1] was 4.59; in the data set filed under Rattus norvegicus it was 69.5. In addition, the Ki turned out to be 9020 nM on D(4) dopamine receptor; 8830 nM at D(2) dopamine receptor; 5230 nM at D(3) dopamine receptor; 32.1 nM in data set [3]; 7.04 nM in [7]; 258 nM in [9]. For the same compound, the Stabilty was 24% in [2] and 100% in data set [4].

For `CC(O)CN1CCN(CC[S+]([O-])C(c2ccc(F)cc2)c2ccc(F)cc2)CC1` (stereo not drawn), the inhibition constant (Ki) is 97800 nM in [5], 454 nM in data set [3] and above 100000 nM in [9].

As for `Fc1ccc(CN2CCC(NCCSC(c3ccc(F)cc3)c3ccc(F)cc3)CC2)cc1`, the results for the Ratio Ki (in data set [1]; in the data set listed under Rattus norvegicus) were 0.52 and 10.9, respectively. Moreover, the Ki at D(4) dopamine receptor amounted to 980 nM; at D(2) dopamine receptor, 2920 nM; on D(3) dopamine receptor it was 911 nM; in data set [3], 13.3 nM. In addition, the Stabilty in [2] was 70%; in data set [4] it was 100%.

With `OC(Cc1ccccc1)CN1CCC(NCCSC(c2ccc(F)cc2)c2ccc(F)cc2)CC1` (stereo not drawn), the Ki came out at 2200 nM at D(4) dopamine receptor; 4020 nM at D(2) dopamine receptor; 691 nM at D(3) dopamine receptor; 309 nM in data set [3]; 31.4 nM in [7]; 585 nM in data set [9]. Also, the results for the Stabilty in data set [2] and in data set [4] were 74% and 100%, respectively.

Regarding `[O-][S+](CCNC1CCN(Cc2ccc(F)cc2)CC1)C(c1ccc(F)cc1)c1ccc(F)cc1` (stereo not drawn), the Ratio Ki in data set [1] stood at 0.52; in the data set listed under Rattus norvegicus, 7.37. Besides, the Ki on D(4) dopamine receptor amounted to 76800 nM; on D(2) dopamine receptor, 12400 nM; at D(3) dopamine receptor, 12400 nM; in data set [3] it was 26.5 nM; in data set [9] it was 11200 nM. Moreover, the Stabilty in [2] is on record as 95%; in data set [4], 100%. In addition, the Activity in data set [8] is recorded as below 3000 cm.

Consider `O=C(c1ccc(F)cc1)N1CCC(NCC[S+]([O-])C(c2ccc(F)cc2)c2ccc(F)cc2)CC1` (stereo not drawn), for which the Ratio Ki in data set [1] was 18.7; in the data set filed under Rattus norvegicus, 60.1. For the same compound, the Ki was above 100000 nM on D(4) dopamine receptor; 156000 nM on D(2) dopamine receptor; 28200 nM at D(3) dopamine receptor; 1440 nM in data set [3]; 23000 nM in [9]. Moreover, the Stabilty in data set [2] turned out to be 79%; in data set [4] it was 100%. For the same compound, in data set [8], the Activity is reported as below 3000 cm.

Consider `COC(=O)[C@H]1[C@@H](OC(=O)c2ccccc2)C[C@@H]2CC[C@H]1N2C` [COCAINE], for which, in [10], the Activity is recorded as 8000 cm.
